Assay results: ChEMBL document CHEMBL4706595, “1,3-Oxazine-2-one derived dual-targeted molecules against replicating and non-replicating forms of Mycobacterium tuberculosis” (Eur J Med Chem, 2020)
In brackets after ≈: the same amount, converted by molar mass.

Columns and labels:
[1] = test system: Mycobacterium tuberculosis; assay: Antimycobacterial activity against isoniazid-resistant Mycobacterium tuberculosis H37Rv ATCC 35822 assessed as inhibition of bacterial growth by agar plate dilution method; type: functional
In short: (§1)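 MIC determined by agar plate dilution method; isoniazid and rifampin run as references.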

[2] = test system: Mycobacterium tuberculosis; assay: Antimycobacterial activity against rifampicin-resistant Mycobacterium tuberculosis H37Rv ATCC 35838 assessed as inhibition of bacterial growth by agar plate dilution method; type: functional; in short: as §1

Row | SMILES | MIC [1] [µg/mL] | MIC [2] [µg/mL]
1 | CO[C@H]1/C=C/O[C@@]2(C)Oc3c(C)c(O)c4c(O)c(c(/C=N/N5CCN(C)CC5)c(O)c4c3C2=O)NC(=O)/C(C)=C\C=C\[C@H](C)[C@H](O)[C@@H](C)[C@@H](O)[C@@H](C)[C@H](OC(C)=O)[C@@H]1C [RIFAMPIN] | 0.03 (≈ 0.0365 µM) | > 2
2 | CC(C)=CCC/C(C)=C/CC/C(C)=C/COc1ccc(C(=O)OCCCOc2cccc(Nc3nc4ccccc4c(=O)o3)c2)cc1 | 2.3 (≈ 3.61 µM) | 1.8 (≈ 2.83 µM)
3 | CC(C)=CCC/C(C)=C/COc1ccc(C(=O)OCCCOc2cccc(Nc3nc4ccccc4c(=O)o3)c2)cc1 | 4.4 (≈ 7.74 µM) | 2.6 (≈ 4.57 µM)
4 | NNC(=O)c1ccncc1 [ISONIAZID] | > 8 | 0.25 (≈ 1.82 µM)
